For series [1], the system named is Mus musculus. The series can be described thus: Antidotal activity in ip dosed male mouse assessed as inhibition of tetraethylpyrophosphate-induced intoxication drug administered 5 mins prior to subcutaneously administration of 3 X LD50 of TEPP in presence of 25 mg/kg atropine sulfate. The class given is functional, organism-based. Set-up: dose 25 mg/kg. The conditions noted are these: at 25 mg/kg. In a few lines: (§1)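 Male mice, 20 g body weight. Compound was dissolved in saline or propylene glycol and given ip at the maximal dose (up to 100 mg/kg) that caused no observable symptoms alongside atropine sulfate (25 mg/kg), per preliminary groups of four mice. It was co-injected with atropine 5 min before sc 3 × LD50 TEPP. Surviving mice were scored from two experiments of five animals each.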

Series [2] relates to Ileum. The series can be described thus: Inhibition of acetylcholine-induced contraction in guinea pig ileum at 10 ug/ml. To be noted: for inhibition at 10 µg/mL: Cavia porcellus, Ileum. Type of series: functional, Cavia porcellus. In a few lines: (§2)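 Terminal guinea pig ileum segment in a 5-ml organ bath of Tyrode solution at 35°, with isometric kymograph recording. Control contractions were elicited with 0.1 μg AcCh. Compound was added, and AcCh followed 1 min later without washing. The value is percent reduction of the control AcCh response, averaged over two separate assays. Concentrations are final per ml of bath fluid.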

The test system of series [3] is Mus musculus. The series can be described thus: Antidotal activity in male mouse assessed as inhibition of tetraethylpyrophosphate-induced intoxication at 100 mg/kg, ip drug administered 5 mins prior to subcutaneously administration of 3 X LD50 of TEPP in presence of 25 mg/kg atropine sulfate. The class given is functional, organism-based. In a few lines:
as §1

Series [4] deals with Ileum. The series can be described thus: Toxicity in guinea pig ileum assessed as spasmogenic activity relative to 0.6 ug/ml pilocarpine. Type of series: tissue-based, Cavia porcellus. To be noted: ex_vivo. The method in brief:
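Guinea pig terminal ileum in a 5-ml Tyrode bath at 35°, with isometric kymograph recording at 16× magnification. Contact time was 30 sec with a 2-min cycle. Reference contractions used pilocarpine (0.6 μg). Compounds were applied at several concentrations, and potency relative to pilocarpine was calculated from contraction heights.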

The test system of series [5] is Ileum. The series can be described thus: Toxicity in guinea pig ileum assessed as spasmogenic activity treated 1 min after addition of 10 ng/ml muscarinic acetylcholine receptor antagonist atropine sulphate. The class given is tissue-based, Cavia porcellus.
The subject of series [6] is Ileum. The series can be described thus: Inhibition of acetylcholine-induced contraction in guinea pig ileum at 0.1 ug/ml. The class given is functional. To be noted: Cavia porcellus. In a few lines:
as §2

The test system of series [7] is Ileum. The series can be described thus: Inhibition of acetylcholine-induced contraction in guinea pig ileum at 0.4 ug/ml. The conditions noted are these: Cavia porcellus. The class given is functional. The method in brief: as §2
Series [8] has as its system Ileum. The series can be described thus: Inhibition of acetylcholine-induced contraction in guinea pig ileum at 2 ug/ml. Type of series: functional. To be noted: Cavia porcellus. The method in brief:
as §2

Series [9] relates to Ileum. The series can be described thus: Inhibition of acetylcholine-induced contraction in guinea pig ileum at 0.03 ug/ml. To be noted: Cavia porcellus, read-out: INH.
The subject of series [10] is Ileum. The series can be described thus: Toxicity in guinea pig ileum assessed as spasmogenic activity at 0.6 ug/ml. Type of series: tissue-based, Cavia porcellus.
For series [11], the system named is Mus musculus. The series can be described thus: Antidotal activity in male mouse assessed as inhibition of tetraethylpyrophosphate-induced intoxication at 50 mg/kg, ip drug administered 5 mins prior to subcutaneously administration of 3 X LD50 of TEPP in presence of 25 mg/kg atropine sulfate. The class given is functional, organism-based. The method in brief:
as §1

The test system of series [12] is Ileum. The series can be described thus: Inhibition of acetylcholine-induced contraction in guinea pig ileum at 1 ug/ml. The class given is functional. To be noted: Cavia porcellus. The method in brief: as §2
Series [13] deals with Mus musculus. The series can be described thus: Antidotal activity in male mouse assessed as inhibition of tetraethylpyrophosphate-induced intoxication at 25 mg/kg, ip drug administered 5 mins prior to subcutaneously administration of 3 X LD50 of TEPP in presence of 25 mg/kg atropine sulfate. Type of series: functional, organism-based. The method in brief:
as §1

Molecules are shown by their SMILES. Counter-ions that a name gives are not always drawn. Calls of active or inactive are those of the source. No cut-off for these calls is given here.

For the compound `CCC1C(=O)OCC1Cc1c[n+](C/C(=N\O)c2ccc(-c3ccccc3)cc2)cn1C` (stereo not given) [listing 1 of 2 here], the inhibition result in the series with Mus musculus [1] is “inactive”.

Consider `CCC(C(=O)NO)C(CO)Cc1c[n+](CC(=O)c2ccc(Br)cc2)cn1C` (stereo not given), for which, in the series on Ileum [2], the inhibition at 10 µg/mL came out at 80%. Also, in the series on Mus musculus [1], the inhibition entry is “inactive”.

`CCC(C(=O)NO)C(CO)Cc1c[n+](Cc2ccc(Cl)c(Cl)c2)cn1C` (stereo not given) returned an inhibition at 10 µg/mL with Ileum [2] of 25%. The inhibition result in the series with Mus musculus [3] was “Active”.

Regarding `CCC1C(=O)OCC1Cc1c[n+](C/C(=N\O)c2ccc(Br)cc2)cn1C.[Cl-]` (stereo not given), in the series on Ileum [2], the “inhibition (INH)” value is reported as 50%.

For `CCC1C(=O)OCC1Cc1c[n+](C/C(=N\O)c2ccc(Br)cc2)cn1C.[Br-]` (stereo not given), in the series on Ileum [2], the “inhibition (INH)” value is reported as 100%.

Take `CCC(C(=O)NO)C(CO)Cc1c[n+](C/C(=N\O)c2ccc(Br)cc2)cn1C` (stereo not given): the inhibition at 10 µg/mL with Ileum [2] is 55%.

Take `CCC(C(=O)NO)C(CO)Cc1c[n+](Cc2ccc(Br)cc2)cn1C` (stereo not given): the inhibition at 10 µg/mL in the series with Ileum [2] worked out at 95%. Besides, in the series with Mus musculus [3], the inhibition entry was “Active”.

`CC[C@H]1C(=O)OC[C@@H]1Cc1cncn1C`: the “fold change (FC)” value with Ileum [4] turned out to be 0.02. Moreover, the Activity entry in the series with Ileum [5] is “Non-toxic”.

Take `CCC(C(=O)NO)C(CO)Cc1c[n+](CC(=O)c2ccc([N+](=O)[O-])cc2)cn1C.[Br-]` (stereo not given): the inhibition at 0.1 µg/mL in the series on Ileum [6] is 0%. The inhibition result in the series with Mus musculus [1] was “inactive”. Besides, in the series with Ileum [4], the “fold change (FC)” value is 0.1. For the same compound, in the series on Ileum [5], the Activity result is reported as “Non-toxic”.

In turn, `CCC1C(=O)OCC1Cc1c[n+](CC(=O)c2ccc(-c3ccccc3)cc2)cn1C` (stereo not given) showed an inhibition at 10 µg/mL in the series with Ileum [2] of 100%. Further, the inhibition result in the series on Mus musculus [1] is “inactive”.

`CCC(C(=O)NO)C(CO)Cc1c[n+](CC)cn1C` (stereo not given) displayed an inhibition at 10 µg/mL with Ileum [2] of 55%.

In the series on Ileum [7], `CCC1C(=O)OCC1Cc1c[n+](CCCO)cn1C.[Br-]` (stereo not given) had an inhibition at 0.4 µg/mL of 0%. Further, the “fold change (FC)” value with Ileum [4] is 0.05. Moreover, in the series on Ileum [5], the Activity entry is recorded as “Non-toxic”.

On to `CCC1C(=O)OCC1Cc1c[n+](CC(=O)c2ccc(Br)cc2)cn1C` (stereo not given), for which the inhibition at 10 µg/mL in the series with Ileum [2] is 90%. In the series on Mus musculus [3], the inhibition result was “inactive”.

The compound `CCC1C(=O)OCC1Cc1c[n+](C/C(=N\O)c2ccc(-c3ccccc3)cc2)cn1C` (stereo not given) [listing 2 of 2 here] displayed an inhibition at 10 µg/mL in the series with Ileum [2] of 100%.

The compound `CCC(C(=O)NO)C(CO)Cc1c[n+](Cc2ccc(C)cc2)cn1C` (stereo not given) had an inhibition at 10 µg/mL in the series with Ileum [2] of 55%. In the series with Mus musculus [3], the inhibition result is “Active”.

For the compound `CCC1C(=O)OCC1Cc1c[n+](CCOC(C)=O)cn1C.[Br-]` (stereo not given), in the series with Ileum [6], the inhibition at 0.1 µg/mL turned out to be 0%. The inhibition entry in the series on Mus musculus [3] is “inactive”. In addition, in the series with Ileum [4], the “fold change (FC)” value is 0.1. Moreover, the Activity entry with Ileum [5] is on record as “Non-toxic”.

In turn, `CCC(C(=O)NO)C(CO)Cc1c[n+](C/C(=N\O)c2ccc([N+](=O)[O-])cc2)cn1C.[Br-]` (stereo not given) returned an inhibition at 2 µg/mL in the series with Ileum [8] of 0%. In addition, the “fold change (FC)” value in the series with Ileum [4] was found to be 0.01. The Activity entry with Ileum [5] is listed as “Non-toxic”.

On to `CN1[C@@H]2CC[C@H]1C[C@@H](OC(=O)C(CO)c1ccccc1)C2` (stereo not given in full) [ATROPINE SULFATE], for which the inhibition at 0.03 µg/mL in the series on Ileum [9] stood at 100%. The inhibition result with Mus musculus [1] is “inactive”.

Regarding `CCC(C(=O)NO)C(CO)Cc1c[n+](C/C(=N\O)c2ccc(-c3ccccc3)cc2)cn1C` (stereo not given), the inhibition at 10 µg/mL in the series with Ileum [2] came to 53%.

On to `CC[C@@H]1C(=O)OC[C@@H]1Cc1cncn1C` [PILOCARPINE], for which the Activity entry in the series on Ileum [10] was “Toxic”.

The compound `CCC1C(=O)OCC1Cc1c[n+](C/C(=N\O)c2ccccc2)cn1C` (stereo not given) had an inhibition at 10 µg/mL in the series on Ileum [2] of 30%. Besides, in the series on Mus musculus [11], the inhibition entry was “Active”.

Consider `CCC1C(=O)OCC1Cc1c[n+](CC(=O)c2ccc([N+](=O)[O-])cc2)cn1C.[Br-]` (stereo not given), for which the inhibition at 1 µg/mL in the series with Ileum [12] turned out to be 0%. For the same compound, in the series on Mus musculus [1], the inhibition entry is “inactive”. In the series on Ileum [4], the “fold change (FC)” value was 0.01.

As for `CCC1C(=O)OCC1Cc1c[n+](C/C(=N\O)c2ccc(Br)cc2)cn1C` (stereo not given), the inhibition entry with Mus musculus [1] was “inactive”. The inhibition entry in the series with Mus musculus [13] is “Active”.

`CCC1C(=O)OCC1Cc1c[n+](CCO)cn1C.[Br-]` (stereo not given): the inhibition at 0.1 µg/mL in the series on Ileum [6] came out at 0%. Further, in the series on Mus musculus [1], the inhibition result is “inactive”. In addition, in the series on Ileum [4], the “fold change (FC)” value came out at 0.1. Besides, the Activity result with Ileum [5] is “Non-toxic”.

Take `CCC1C(=O)OCC1Cc1c[n+](C/C(=N\O)c2ccc(-c3ccccc3)cc2)cn1C.[Cl-]` (stereo not given): the “inhibition (INH)” value in the series on Ileum [2] is given as 80%.

For the compound `CCC1C(=O)OCC1Cc1c[n+](CCCOC(C)=O)cn1C.[Br-]` (stereo not given), the inhibition at 0.4 µg/mL with Ileum [7] came out at 0%. The “fold change (FC)” value in the series with Ileum [4] was 0.05. Besides, the Activity entry in the series on Ileum [5] is reported as “Non-toxic”.

In turn, `CCC1C(=O)OCC1Cc1c[n+](C/C(=N/O)c2ccc([N+](=O)[O-])cc2)cn1C` (stereo not given) had an inhibition at 10 µg/mL in the series with Ileum [2] of 90%. The inhibition entry in the series on Mus musculus [1] is “inactive”.

Values taken from ChEMBL document CHEMBL3272021, “Quaternary pilocarpine derivatives as potential acetylcholine antagonists. 2. Alterations in the lactone and imidazole moieties” (J Med Chem, 1976).
